Bioassay records as filed in PubChem BioAssay.
PGC1a Ac signal – compounds raising PGC1a acetylation signal, primary screen, PGC1a modulator project, cell-based, U2OS, AlphaScreen, signal-increasing mode | 0.21% of 350,000 active | AID 651723, 2012 | activation, % at 15.6 µM | overnight;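 active = every replicate reaching activation of at least 50%, whatever the mean replicate activation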;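 also: hits raise the AlphaScreen acetylation signal above neutral controls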
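Incubation: overnight compound treatment, 37 °C. System: U2OS cells transduced with flag-tagged PGC1a and GCN5 acetyltransferase. Detection: AlphaScreen lysate read. Compound: single-point compound dosing.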
* hit, by the source's call. Not all results are given here.

SMILES	PGC1a Ac signal
CSc1n[nH]c(NC(=O)c2c(-c3c(Cl)cccc3Cl)noc2C)n1	-65
Cc1cccc(C)c1NC(=O)C(NC(=O)c1ccccn1)c1ccc([N+](=O)[O-])cc1 (configuration not stated)	-42
COc1ccccc1/C=C1\SC(=O)N(CCC(=O)NCCCn2ccnc2)C1=O	214*
C/C(=N\NC(=O)CN1CCCCC1)c1ccccc1O	-44
CCOC(=O)c1ccc(-c2c(-c3cc(OC)c(OC)c(OC)c3)noc2C)cc1F	59*
C(=C\c1ccccc1)/CN1CCN(C(c2ccnc3ccccc23)c2nnnn2C2CCCCC2)CC1 (configuration not stated)	65*
O=[N+]([O-])c1ccc(N=Nc2c(Cl)cc(O)cc2Cl)cc1	53*
O=C(Nc1cccc2c1CCCC2)c1ccccc1Br	-50
Cc1cc(S(=O)(=O)Nc2ccc3ccccc3c2)c(C)s1	58*
COc1ccc(CN(C)C[C@@H]2Oc3ccc(NS(=O)(=O)c4c(C)noc4C)cc3C(=O)N([C@H](C)CO)C[C@H]2C)cc1	-51
O=C(Nc1ccc(N2CCN(C(=O)c3ccccc3)CC2)cc1)c1ccc([N+](=O)[O-])o1	122*
O=C(NCc1ccco1)c1scc2c1OCCO2	-50
CS(=O)(=O)N(CC(=O)N1CCN(c2ccccc2)CC1)c1cccc(Br)c1	-43
CC(=O)Nc1cc(OC(C)=O)c2nonc2c1OC(C)=O	-44
CC(=O)Nc1ccc(NC(=O)c2cc(=O)c3ccccc3o2)cc1	-42
CC(C)Cc1nnc(NC(=O)c2cc3c(s2)CCC3)s1	-43
O=C(Cc1cccc(NC(=O)C2CCCN(C(=O)c3ccccc3)C2)c1)Nc1cccc(C(=O)N2CCOCC2)c1 (configuration not stated)	-41
COc1ccc(NC(=O)N[C@@H]2C=C[C@@H](CC(=O)NCc3ccccn3)O[C@@H]2CO)cc1	-48
CC(C)NC(=O)N(C)C[C@H]1OCCCC[C@@H](C)Oc2ccc(NC(=O)Nc3ccc(C(F)(F)F)cc3)cc2C(=O)N([C@H](C)CO)C[C@@H]1C	-50
CCCCCCNC(=O)c1ncn[nH]1	-41
COc1cc(CNCCN2CCOCC2)ccc1OCc1ccc(Cl)cc1Cl	-101
CCOc1ccc(S(=O)(=O)/N=C(/Nc2ccc(C(C)=O)cc2)c2ccccc2)cc1	66*
O=C(C1CCCO1)N1CCN(Cc2c(O)ccc3ccccc23)CC1 (configuration not stated)	191*
CC(NC(=O)Nc1cccnc1)(C(F)(F)F)C(F)(F)F	62*
CCOc1cc(C)c(S(=O)(=O)N2CCCC2)cc1C	61*
SMILES	PGC1a Ac signal
COc1cc(NS(=O)(=O)c2ccc(N)cc2)nc(OC)n1	-57
O=C(N=Nc1c(O)[nH]c2ccccc12)c1cc(-c2cccs2)[nH]n1	-48
COc1ccc2nc(NCc3cccnc3)sc2c1	-56
CC(C)c1ccc(NC(=O)CSc2nc3ccsc3c(=O)n2Cc2ccc(C(=O)O)cc2)cc1	-59
CC1(C)CC(=O)C2=C(C1)Nc1ccccc1N1C(=O)c3ccccc3C21 (configuration not stated)	58*
CC(NC1c2ccccc2-c2ccccc21)c1ccccc1 (configuration not stated)	-40
O=C1C(Nc2ccccc2)=C/C(=N/S(=O)(=O)c2cccs2)c2ccccc21	-59
COc1ccc(S(=O)(=O)Nc2ccc3c(c2)C(=O)N([C@H](C)CO)C[C@@H](C)[C@H](CN(C)C(=O)Nc2ccc(C(F)(F)F)cc2)OCCCC[C@@H](C)O3)cc1	-41
O=S(=O)(c1cnccc1N1CCN(/N=C/c2ccccc2)CC1)N1CCCCC1	-57
CCCCn1c(=NC(=O)c2cccnc2)c(C(=O)OCC)cc2c(=O)n3ccccc3nc21	115*
COc1ccc(C#Cc2cnc3c(c2)C(=O)N([C@H](C)CO)C[C@H](C)[C@H](CN(C)S(=O)(=O)c2cccs2)O3)cc1OC	61*
O=C1c2ccccc2C(=O)N1c1ccc(Cc2ccncc2)cc1	-56
O=S(=O)(Nc1cccc(CCc2ccccn2)c1)c1ccc2ccccc2c1	-44
Cc1ccc(NC(=O)Cn2ncc(Cl)c(Cl)c2=O)cc1S(=O)(=O)N1CCCCC1	90*
O=C(CCC1CCCN(C(=O)c2cc(C3CC3)[nH]n2)C1)N1CCN(c2ccccn2)CC1 (configuration not stated)	-98
Cc1cc(O)c(N=Nc2ccc(C(=O)O)cc2)cc1C	-50
O=C1C(Cl)=C(Nc2ccc3cn[nH]c3c2)C(=O)c2ccccc21	-55
CCOC(=O)COc1ccc(/C=C/[N+](=O)[O-])c(OCC(=O)OCC)c1	77*
COc1cccc(-c2ccc(C3[C@@H]4CN(S(=O)(=O)c5cccc(OC)c5)C[C@H]3N4)cc2)c1 (some centres not stated)	57*
Nc1ccc(N2CCCCC2)cc1N1CCCCC1	54*
C[C@H](CO)N1C[C@H](C)[C@@H](CN(C)CC2CC2)Oc2cc(-c3cccnc3)ccc2S1(=O)=O	-45
CNC[C@H]1OCCCC[C@@H](C)Oc2ccc(NS(=O)(=O)c3ccccc3)cc2C(=O)N([C@H](C)CO)C[C@@H]1C	-49
O=C(Nc1ccc(Cl)c(Cl)c1)N[C@@H]1CC[C@H](CCn2cc(C3CC3)nn2)O[C@H]1CO	-43
CO[C@H]1CN(C)C(=O)c2cc(NS(=O)(=O)c3cn(C)cn3)ccc2OC[C@@H](C)NC[C@H]1C	-55
O=C(O)c1cc(N2CCCCC2)ccn1	-48
SMILES	PGC1a Ac signal
O=C(Nc1cccc(C(F)(F)F)c1)c1sc(Cl)nc1C(F)(F)F	121*
CCOc1cc(/C=N/N=C(N)N)ccc1OCc1ccc(Cl)cc1	-56
CNC[C@H]1Oc2ccc(NC(=O)CCN3CCOCC3)cc2C(=O)N([C@H](C)CO)C[C@H]1C	-42
CC(c1ccccc1)N1C(=O)NC(NC(=O)c2cccnc2)(C(F)(F)F)C1=O (configuration not stated)	74*
COc1ccc(S(=O)(=O)N(C)C[C@H]2Oc3c(NS(=O)(=O)c4ccc(C)cc4)cccc3C(=O)N([C@H](C)CO)C[C@H]2C)cc1	-41
O=C(Cc1ccccn1)N[C@H]1CC[C@H](CCn2cc(-c3ccccc3)nn2)O[C@@H]1CO	76*
CC1(C)CC2(CCO1)OC(=O)CC2C(=O)Nc1cccc2ccccc12 (configuration not stated)	72*
CCN1CC=C2C(C#N)=C(N)C(C#N)(C#N)[C@H](c3cccc(OC)c3OC)[C@H]2C1	-41
CO[C@H]1CN(C)C(=O)c2cc(NS(C)(=O)=O)ccc2OC[C@H](C)N(C(=O)NC(C)C)C[C@H]1C	-48
COc1ccccc1CNC(=O)C[C@@H]1CC[C@@H]2[C@H](COC[C@H](O)CN2C(=O)Nc2ccc(Cl)cc2)O1	-56
O=S(=O)(c1ccc(-c2ccccc2)cc1)N1C[C@@H]2N[C@H](C1)[C@@H]2c1ccc(-c2cccnc2)cc1	-55
